Experimental data published in ChEMBL document CHEMBL4819032, “Structure-based design of highly selective 2,4,5-trisubstituted pyrimidine CDK9 inhibitors as anti-cancer agents” (Eur J Med Chem, 2021).
Active and inactive are the calls of the source. The calls are words filed in the database; no cut-off is given here.

Columns and labels:
[1] = target: Cyclin-dependent kinase 1/cyclin B1 (Homo sapiens, UniProt P06493); assay: Inhibition of recombinant human full length CDK1/Cyclin B using histone H1 as substrate incubated for 40 mins in presence of [gamma-33P]-ATP by scintillation counting method; assay type: protein-complex assay
How it was run: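 Radiometric kinase assay with ATP at each kinase's Km(app). IC50 values come from 10-point dose-response curves, and apparent Ki is calculated from IC50 and the kinase's Km(ATP).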

[2] = organism: Homo sapiens; assay: Selectivity index, ratio of Ki for inhibition of recombinant human full length CDK9/Cyclin T1 to Ki for inhibition of recombinant human full length CDK7/Cyclin H
[3] = target: T1, Serine/threonine-protein kinase Nek2 (Homo sapiens) (UniProt P51955); assay: Inhibition of recombinant human full length NEK2 using myelin basic protein as substrate incubated for 40 mins by scintillation counting method
T1 sequence (whole entry): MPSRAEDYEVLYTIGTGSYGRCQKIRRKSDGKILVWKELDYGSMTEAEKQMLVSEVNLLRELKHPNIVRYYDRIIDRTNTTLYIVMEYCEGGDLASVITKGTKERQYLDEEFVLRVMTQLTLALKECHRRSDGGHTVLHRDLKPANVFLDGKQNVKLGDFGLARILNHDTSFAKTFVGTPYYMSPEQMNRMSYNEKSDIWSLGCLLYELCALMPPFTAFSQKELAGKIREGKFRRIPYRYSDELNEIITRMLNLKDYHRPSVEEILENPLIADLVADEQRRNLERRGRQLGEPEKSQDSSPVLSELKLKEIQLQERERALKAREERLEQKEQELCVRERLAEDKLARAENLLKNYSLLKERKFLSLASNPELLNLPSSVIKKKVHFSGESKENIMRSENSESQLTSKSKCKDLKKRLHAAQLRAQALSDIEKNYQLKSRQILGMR
How it was run: (§1)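 The 60-kinase diversity panel was run as a radiometric assay with ATP at each kinase's Km(app). Compound was tested at one fixed concentration across all kinases.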

[4] = target: Tyrosine-protein kinase Fyn (Homo sapiens) (UniProt P06241); assay: Inhibition of recombinant human full length FYN using KVEKIGEGTYGVVYK as substrate incubated for 40 mins by scintillation counting method; how it was run: as §1
[5] = test system: HT-29; assay: Growth inhibition of human HT-29 cells after 48 hrs by MTT assay; assay type: functional
[6] = test system: MDA-MB-468; assay: Growth inhibition of human MDA-MB-468 cells after 48 hrs by MTT assay; assay type: functional
[7] = test system: MIA PaCa-2; assay: Growth inhibition of human MIA PaCa-2 cells after 48 hrs by MTT assay; assay type: functional
[8] = test system: A2780; assay: Induction of apoptosis in human A2780 cells assessed as viable cells at 0.5 uM after 24 hrs by Annexin V-FITC/PI staining based flow cytometric analysis (reference value: 92%); assay type: functional; conditions: read-out: Activity
How it was run: (§2)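 A2780 cells cultured 24 h in medium alone or with varying inhibitor concentrations, then stained with FITC-annexin V/PI per kit protocol and analysed by flow cytometry. Run in triplicate and repeated at least twice; significance by one-way ANOVA, p < 0.01.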

[9] = test system: A2780; assay: Induction of apoptosis in human A2780 cells assessed as late apoptotic cells at 0.5 uM after 24 hrs by Annexin V-FITC/PI staining based flow cytometric analysis (reference value: 2.8%); assay type: functional; how it was run: as §2
[10] = test system: A2780; assay: Induction of apoptosis in human A2780 cells assessed as early apoptotic cells at 1 uM after 24 hrs by Annexin V-FITC/PI staining based flow cytometric analysis (reference value: 1.6%); assay type: functional; how it was run: as §2
[11] = test system: A2780; assay: Induction of apoptosis in human A2780 cells assessed as late apoptotic cells at 1 uM after 24 hrs by Annexin V-FITC/PI staining based flow cytometric analysis (reference value: 2.8%); assay type: functional; how it was run: as §2
[12] = test system: A2780; assay: Induction of apoptosis in human A2780 cells assessed as early apoptotic cells at 2 uM after 24 hrs by Annexin V-FITC/PI staining based flow cytometric analysis (reference value: 1.6%); assay type: functional; how it was run: as §2
[13] = test system: A2780; assay: Induction of apoptosis in human A2780 cells assessed as late apoptotic cells at 2 uM after 24 hrs by Annexin V-FITC/PI staining based flow cytometric analysis (reference value: 2.8%); assay type: functional; how it was run: as §2
[14] = test system: A2780; assay: Induction of apoptosis in human A2780 cells assessed as early apoptotic cells at 5 uM after 24 hrs by Annexin V-FITC/PI staining based flow cytometric analysis (reference value: 1.6%); assay type: functional; how it was run: as §2
[15] = test system: A2780; assay: Induction of cell cycle arrest in human A2780 cells assessed as accumulation at pre-G1 phase at 0.5 uM after 24 hrs by propidium iodide staining based flow cytometric analysis (reference value: 1.2%); assay type: functional
[16] = test system: A2780; assay: Induction of cell cycle arrest in human A2780 cells assessed as accumulation at G1/G0 phase at 0.5 uM after 24 hrs by propidium iodide staining based flow cytometric analysis (reference value: 56.7%); assay type: functional
How it was run: (§3)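 4 × 10⁵ A2780 cells cultured 24 h in medium alone or with varying inhibitor concentrations, harvested into hypotonic fluorochrome solution (0.1% sodium citrate, 0.1% Triton X-100, propidium iodide, 100 ug/ml RNase A), and DNA content analysed by flow cytometry. Representative of three independent experiments.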

[17] = test system: A2780; assay: Induction of cell cycle arrest in human A2780 cells assessed as accumulation at G1/G0 phase at 1 uM after 24 hrs by propidium iodide staining based flow cytometric analysis (reference value: 56.7%); assay type: functional; how it was run: as §3
[18] = test system: A2780; assay: Induction of cell cycle arrest in human A2780 cells assessed as accumulation at S phase at 1 uM after 24 hrs by propidium iodide staining based flow cytometric analysis (reference value: 20%); assay type: functional; how it was run: as §3
[19] = test system: A2780; assay: Induction of cell cycle arrest in human A2780 cells assessed as accumulation at pre-G1 phase at 2 uM after 24 hrs by propidium iodide staining based flow cytometric analysis (reference value: 1.2%); assay type: functional
[20] = test system: A2780; assay: Induction of cell cycle arrest in human A2780 cells assessed as accumulation at S phase at 5 uM after 24 hrs by propidium iodide staining based flow cytometric analysis (reference value: 20%); assay type: functional; how it was run: as §3
[21] = test system: A2780; assay: Induction of cell cycle arrest in human A2780 cells assessed as accumulation at G2/M phase at 5 uM after 24 hrs by propidium iodide staining based flow cytometric analysis (reference value: 21.6%); assay type: functional; how it was run: as §3
[22] = test system: A2780; assay: Induction of cell cycle arrest in human A2780 cells assessed as accumulation at pre-G1 phase after 24 hrs by propidium iodide staining based flow cytometric analysis; assay type: functional; conditions: dose 0.5-5 µM; how it was run: as §3
[23] = target: Cyclin-dependent kinase 9 (Homo sapiens) (UniProt P50750); assay: Inhibition of CDK9 in human A2780 cells assessed as reduction in RNAP2 phosphorylation at ser2 residues after 24 hrs by Western blot analysis; assay type: cell-based; conditions: dose 0.5-5 µM
[24] = target: Cyclin-dependent kinase 9 (Homo sapiens) (UniProt P50750); assay: Inhibition of CDK9 in human A2780 cells assessed as reduction in RNAP2 phosphorylation at ser5 residues after 24 hrs by Western blot analysis; assay type: cell-based; conditions: dose 0.5-5 µM
[25] = test system: HCT-116; assay: Induction of apoptosis in human HCT-116 cells assessed as increase in p53 protein expression at 0.5 to 5 uM after 24 hrs by Western blot analysis; assay type: functional, cell-based; conditions: dose 0.5-5 µM
[26] = test system: HCT-116; assay: Induction of apoptosis in human HCT-116 cells assessed as increase in p21 protein expression at 0.5 to 5 uM after 24 hrs by Western blot analysis; assay type: functional, cell-based; conditions: dose 0.5-5 µM

Chain of Cyclin-dependent kinase 9 (Homo sapiens) (P50750 whole entry): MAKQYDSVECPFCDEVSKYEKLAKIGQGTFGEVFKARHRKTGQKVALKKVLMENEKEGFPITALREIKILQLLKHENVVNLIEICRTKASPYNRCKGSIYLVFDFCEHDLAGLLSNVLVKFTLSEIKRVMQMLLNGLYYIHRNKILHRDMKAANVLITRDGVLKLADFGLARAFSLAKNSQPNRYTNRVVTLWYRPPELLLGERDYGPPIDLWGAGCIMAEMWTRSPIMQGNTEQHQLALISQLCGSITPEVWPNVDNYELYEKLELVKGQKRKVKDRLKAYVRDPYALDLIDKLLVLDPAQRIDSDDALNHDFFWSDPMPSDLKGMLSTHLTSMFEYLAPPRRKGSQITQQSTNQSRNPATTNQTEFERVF
Chain of Cyclin-dependent kinase 1/cyclin B1 (P06493 whole entry): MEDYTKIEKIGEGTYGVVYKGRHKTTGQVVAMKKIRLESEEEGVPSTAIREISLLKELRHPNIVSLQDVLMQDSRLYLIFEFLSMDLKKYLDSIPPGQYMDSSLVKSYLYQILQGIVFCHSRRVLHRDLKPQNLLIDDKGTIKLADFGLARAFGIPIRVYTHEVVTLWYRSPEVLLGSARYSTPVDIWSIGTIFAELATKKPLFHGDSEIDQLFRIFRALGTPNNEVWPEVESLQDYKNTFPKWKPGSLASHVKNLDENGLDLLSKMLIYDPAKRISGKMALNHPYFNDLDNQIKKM
Chain of Cyclin-dependent kinase 1/cyclin B1 (P14635 whole entry, further chain): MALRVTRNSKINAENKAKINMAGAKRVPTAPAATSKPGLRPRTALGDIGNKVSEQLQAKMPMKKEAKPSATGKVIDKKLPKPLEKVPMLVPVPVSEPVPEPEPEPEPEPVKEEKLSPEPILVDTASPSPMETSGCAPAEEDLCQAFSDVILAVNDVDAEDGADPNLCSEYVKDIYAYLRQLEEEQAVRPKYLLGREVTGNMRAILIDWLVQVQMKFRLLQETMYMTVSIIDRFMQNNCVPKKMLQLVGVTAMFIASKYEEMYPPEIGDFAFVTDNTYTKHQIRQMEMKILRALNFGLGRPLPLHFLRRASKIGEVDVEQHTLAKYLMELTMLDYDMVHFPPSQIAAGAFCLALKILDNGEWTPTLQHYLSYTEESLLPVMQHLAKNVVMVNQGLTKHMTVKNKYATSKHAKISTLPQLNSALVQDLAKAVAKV
Chain of Tyrosine-protein kinase Fyn (Homo sapiens) (P06241 2-537 limits assumed): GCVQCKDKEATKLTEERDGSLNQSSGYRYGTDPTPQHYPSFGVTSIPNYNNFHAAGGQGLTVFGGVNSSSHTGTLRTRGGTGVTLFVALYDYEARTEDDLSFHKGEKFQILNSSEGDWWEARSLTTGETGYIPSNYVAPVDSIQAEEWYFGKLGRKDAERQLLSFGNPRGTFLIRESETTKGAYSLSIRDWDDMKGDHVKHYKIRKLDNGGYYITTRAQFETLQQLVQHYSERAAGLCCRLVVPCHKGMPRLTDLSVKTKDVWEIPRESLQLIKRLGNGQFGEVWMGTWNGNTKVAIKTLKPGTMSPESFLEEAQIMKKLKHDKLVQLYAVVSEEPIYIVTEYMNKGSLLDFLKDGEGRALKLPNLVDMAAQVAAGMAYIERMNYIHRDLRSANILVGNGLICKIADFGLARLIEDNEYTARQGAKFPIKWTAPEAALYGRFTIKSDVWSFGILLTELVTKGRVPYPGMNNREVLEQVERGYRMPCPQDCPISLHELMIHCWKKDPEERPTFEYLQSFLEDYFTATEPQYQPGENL

**Q.** Which Ki [1] does the source give for `CNc1nc(C)c(-c2nc(Nc3cccc(N4CCN5CCC4CC5)c3)ncc2C)s1` here?
**A.** The Ki was 1.17 µM.

**Q.** What about the Ratio Ki [2] of the same molecule?
**A.** Its Ratio Ki is > 50.

**Q.** What about the inhibition [3] of the same molecule?
**A.** Its inhibition is “Active”.

**Q.** And the inhibition [4]?
**A.** Its inhibition is “Active”.

**Q.** What about the GI50 [5] of the same molecule?
**A.** Its GI50 is 2.1 µM.

**Q.** What about the GI50 [6] of the same molecule?
**A.** The GI50 was 1.46 µM.

**Q.** And the GI50 [7]?
**A.** The GI50 was 1.07 µM.

**Q.** What about the viability at 0.5 µM [8] of the same molecule?
**A.** Its viability at 0.5 µM is 88.3%.

**Q.** What about the Activity [9] of the same molecule?
**A.** The Activity was 6.2%.

**Q.** What about the Activity [10] of the same molecule?
**A.** The Activity was 9.3%.

**Q.** And the Activity [11]?
**A.** The Activity was 13.1%.

**Q.** And the Activity [12]?
**A.** The Activity was 14.4%.

**Q.** What about the Activity [13] of the same molecule?
**A.** The Activity was 15.5%.

**Q.** What about the Activity [14] of the same molecule?
**A.** The Activity was 24.65%.

**Q.** What about the Activity [15] of the same molecule?
**A.** Its Activity is 2%.

**Q.** And the Activity [16]?
**A.** The Activity was 59.8%.

**Q.** What about the Activity [17] of the same molecule?
**A.** Its Activity is 50.5%.

**Q.** And the Activity [18]?
**A.** Its Activity is 7.6%.

**Q.** And the Activity [19]?
**A.** Its Activity is 8.3%.

**Q.** And the Activity [20]?
**A.** Its Activity is 10.8%.

**Q.** What about the Activity [21] of the same molecule?
**A.** The Activity was 23.5%.

**Q.** And the Activity [22]?
**A.** The Activity was “Dose-Dependent Effect”.

**Q.** And the inhibition [23]?
**A.** Its inhibition is “Dose-Dependent Effect”.

**Q.** And the inhibition [24]?
**A.** The inhibition was “Dose-Dependent Effect”.

**Q.** What about the Activity [25] of the same molecule?
**A.** Its Activity is “Active”.

**Q.** What about the Activity [26] of the same molecule?
**A.** The Activity was “Active”.
